The record followed here is ChEMBL document CHEMBL1150955, “Antimycobacterial activities of dehydrocostus lactone and its oxidation products” (1998).

Each structure is given as a SMILES string. ≈ marks a conversion by molar mass, not a printed value. Bounds are passed on as bounds.

The subject of one experiment is Mycobacterium tuberculosis. The experiment is described as follows: Antimycobacterial activity against Mycobacterium tuberculosis H37Rv by radiorespirometric bioassay. It counts as functional. The gist of the method:
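Radiorespirometric bioassay giving MIC against strain H37Rv, run essentially per earlier reports; M. tuberculosis experiments usually completed in 10 days.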
With `C=C1[C@@H]2[C@H]3OC(=O)C(=C)[C@@H]3CCC(=C)[C@@H]2C[C@H]1O` [ISOZALUZANIN C], the MIC was more than 128 µg/mL.

`C=C1CC[C@@H]2[C@H]1[C@H]1OC(=O)C(=C)[C@@H]1CC[C@]21CO1` [DEHYDROCOSTUS LACTONE,10ALPHA(14)EPOXIDE] registered an MIC of 64 µg/mL (≈ 260 µM).

As to `C=C1C(=O)O[C@H]2[C@H]1CCC(C)=C1CC[C@@](C)(O)[C@@H]12` [MICHELIOLIDE], the MIC was 50 µg/mL (≈ 201 µM).

As for `C=C1C(=O)O[C@@H]2[C@@H]3[C@@H](CC[C@]34CO4)[C@@]3(CC[C@@H]12)CO3`, the MIC came out at 128 µg/mL (≈ 488 µM).

For the molecule `C=C1C(=O)O[C@@H]2[C@@H]3[C@@H](CC[C@]34CO4)[C@]3(CC[C@@H]12)CO3`, it took 128 µg/mL (≈ 488 µM) to inhibit growth (MIC).

The molecule `C=C1CC[C@H]2C(=C)CC[C@H]3C(=C)C(=O)O[C@@H]3[C@@H]12` [DEHYDROCOSTUSLACTONE] returned an MIC of 2 µg/mL (≈ 8.68 µM).

In turn, `C=C1C(=O)O[C@@H]2[C@@H]3[C@@H](CC[C@@]34CO4)[C@]3(CC[C@@H]12)CO3` yielded an MIC of 64 µg/mL (≈ 244 µM).

`C=C1CC[C@H]2C(=C)CC[C@@]3(O)C(=C)C(=O)O[C@@H]3[C@@H]12` yielded an MIC of more than 128 µg/mL.

In turn, `C=C1C(=O)O[C@H]2[C@H]1[C@@H](O)[C@H](OC(=O)/C(C)=C\C)C(C)=C1C(=O)C=C(C)[C@@]12O` [PUMILIN] gave an MIC of 128 µg/mL (≈ 342 µM).

The molecule `C=C1C(=O)O[C@@H]2[C@@H]3[C@@H](CC[C@]34CO4)C(=C)CC[C@@H]12` registered an MIC of 32 µg/mL (≈ 130 µM).

For the molecule `C=C1CC[C@@H]2[C@H]1[C@H]1OC(=O)C(=C)[C@@H]1CC[C@@]21CO1` [DEHYDROCOSTUS LACTONE,10BETA(14)EPOXIDE], the MIC was determined as 32 µg/mL (≈ 130 µM).

A further experiment deals with Mycobacterium avium. The experiment can be described thus: Antimycobacterial activity against Mycobacterium avium by radiorespirometric bioassay. Format: functional. The gist of the method:
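MIC determined in a radiorespirometric bioassay run essentially per earlier reports; M. avium experiments usually completed within 5 days.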
`C=C1CC[C@H]2C(=C)CC[C@H]3C(=C)C(=O)O[C@@H]3[C@@H]12` [DEHYDROCOSTUSLACTONE] gave an MIC of 16 µg/mL (≈ 69.5 µM).

`C=C1C(=O)O[C@H]2[C@H]1[C@@H](O)[C@H](OC(=O)/C(C)=C\C)C(C)=C1C(=O)C=C(C)[C@@]12O` [PUMILIN] returned an MIC of 128 µg/mL (≈ 342 µM).
